Experiments:
[1] = Antioxidant activity assessed as redox reaction between compound and MTT in DMSO measured after 6 hrs; format: functional
Outline: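 Reduction of MTT to formazan was read on a microplate reader. Results are reported as 50% inhibitory concentrations, mean ± SEM (n = 2).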

[2] = Antioxidant activity assessed as inhibition of ferrous chloride-induced lipid peroxidation in […] labelled SLPC large unilamellar vesicle measured over 21 mins by fluorescence assay; format: functional
Outline: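 Vesicle model: large unilamellar vesicles carrying the fluorescent probe 3-[p-(6-phenyl)-1,3,5-hexatrienyl]phenylpropionic acid. Lipid peroxidation was followed by the emitted fluorescence on a fluorometer. Values are 50% inhibitory concentrations, expressed as mean ± SEM (n = 2).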

[3] = target: T1, Prostaglandin G/H synthase 1 (Ovis aries, UniProt P05979); assay: Inhibition of ovine COX1 using arachidonic acid as substrate pretreated for 3 mins followed by substrate addition measured immediately
T1 sequence (P05979 whole entry): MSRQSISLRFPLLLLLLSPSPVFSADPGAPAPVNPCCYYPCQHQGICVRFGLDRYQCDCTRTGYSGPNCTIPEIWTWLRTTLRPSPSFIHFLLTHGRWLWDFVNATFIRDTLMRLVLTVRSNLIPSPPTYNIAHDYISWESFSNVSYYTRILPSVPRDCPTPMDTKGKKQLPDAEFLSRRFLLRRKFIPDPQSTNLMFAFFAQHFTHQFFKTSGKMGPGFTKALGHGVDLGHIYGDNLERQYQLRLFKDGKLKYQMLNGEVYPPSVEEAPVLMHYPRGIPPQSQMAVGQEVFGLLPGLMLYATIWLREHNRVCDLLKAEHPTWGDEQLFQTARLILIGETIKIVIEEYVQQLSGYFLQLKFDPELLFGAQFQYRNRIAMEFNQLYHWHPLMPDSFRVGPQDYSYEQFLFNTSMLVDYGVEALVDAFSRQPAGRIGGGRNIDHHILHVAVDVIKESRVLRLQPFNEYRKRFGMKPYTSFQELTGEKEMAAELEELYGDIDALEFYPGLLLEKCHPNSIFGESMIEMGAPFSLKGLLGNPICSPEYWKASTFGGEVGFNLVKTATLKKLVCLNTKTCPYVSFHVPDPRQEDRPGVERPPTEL
Outline: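 COX-1 enzyme was prepared in-house from ram seminal vesicles. Activity was monitored in a micro oxygen chamber using an oxygen electrode attached to a biological oxygen monitor.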

[4] = target: T2, Prostaglandin G/H synthase 2 (Homo sapiens, UniProt P35354); assay: Inhibition of human COX2 expressed in insect cells using arachidonic acid as substrate pretreated for 3 mins followed by substrate addition measured immediately; format: cell-based
T2 sequence (P35354 whole entry): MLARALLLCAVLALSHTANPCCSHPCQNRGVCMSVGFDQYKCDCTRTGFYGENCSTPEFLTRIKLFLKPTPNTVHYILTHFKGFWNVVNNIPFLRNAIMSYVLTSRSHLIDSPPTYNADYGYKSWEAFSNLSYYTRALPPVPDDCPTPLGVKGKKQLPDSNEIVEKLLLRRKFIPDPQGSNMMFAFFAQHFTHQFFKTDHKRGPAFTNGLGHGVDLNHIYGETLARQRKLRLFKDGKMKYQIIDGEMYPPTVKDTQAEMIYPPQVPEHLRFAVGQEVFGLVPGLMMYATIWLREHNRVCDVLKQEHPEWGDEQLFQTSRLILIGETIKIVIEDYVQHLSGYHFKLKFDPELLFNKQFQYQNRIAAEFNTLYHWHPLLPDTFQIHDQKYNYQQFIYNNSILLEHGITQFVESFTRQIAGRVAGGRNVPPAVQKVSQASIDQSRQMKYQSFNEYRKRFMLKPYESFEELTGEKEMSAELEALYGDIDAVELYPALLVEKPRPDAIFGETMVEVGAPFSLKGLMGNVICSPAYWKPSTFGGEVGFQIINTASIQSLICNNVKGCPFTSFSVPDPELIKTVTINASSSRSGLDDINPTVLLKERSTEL

Row | IC50 [2] | IC50 ([4]; read-out: IC50) | SMILES | IC50 [1] | also measured
1 | 10 µM | – | CC(C)(C)c1cc(O)ccc1O [E319] | 150 µM | –
2 | 62.6 µM | 45.3 µM | COc1ccc2ccc(=O)oc2c1C/C=C(\C)COC(=O)C=C(C)C | 122 µM | IC50 ([3]; read-out: IC50): 36.8 µM
3 | 114 µM | – | CC(=O)OC1C2OC(CC(C)=CC2=O)C1(O)C=C(C)C (centres undefined) | 67.1 µM | IC50 [3]: Not Active; IC50 [4]: Not Active
4 | – | – | O=C1O[C@H]([C@@H](O)CO)C(O)=C1O [ASCORBIC ACID] | 142 µM | –
5 | 86.1 µM | 56.4 µM | COc1ccc2ccc(=O)oc2c1C/C=C(\C)COC(=O)CC(C)C | 128 µM | IC50 ([3]; read-out: IC50): 47.7 µM
6 | 43 µM | 34.6 µM | CCC(C)C(C(=O)O)N(C(=O)C(N)CC(C)C)C(C(=O)O)C(C)CC (centres undefined) | 48.6 µM | IC50 [3]: Not Active
7 | 6.9 µM | – | Cc1cc(C(C)(C)C)c(O)c(C(C)(C)C)c1 [BUTYLATED HYDROXYTOLUENE] | – | –
8 | 63.7 µM | – | CC(C)=CCOc1c2ccoc2cc2oc(=O)ccc12 [ISOIMPERATORIN] | – | –
9 | 97.7 µM | – | O=C(O)CC(O)C(=O)O (centres undefined) [MALIC ACID] | – | –
10 | 74.8 µM | – | CC1(C)O[C@H]1COc1c2ccoc2cc2oc(=O)ccc12 [OXYPEUCEDANIN] | – | –
11 | – | – | CC(=O)Oc1ccccc1C(=O)O [ASPIRIN] | – | IC50 [4]: Not Active

Row | SMILES | IC50 [2] | IC50 ([4]; read-out: IC50) | IC50 [1] | also measured
12 | COc1ccc2cc([C@H](C)C(=O)O)ccc2c1 [NAPROXEN] | – | 52.2 µM | – | –
13 | COc1ccc2ccc(=O)oc2c1CC=C(C)C [OSTHOLE] | 120 µM | 81.1 µM | – | IC50 ([3]; read-out: IC50): 52.5 µM
14 | O=C(O)C(O)Cc1ccccc1 (centres undefined) | 161 µM | – | – | –
